{"source": "ChEMBL document CHEMBL4376874", "about": "“Discovery of Potent and Selective Epidermal Growth Factor Receptor (EGFR) Bifunctional Small-Molecule Degraders” (J Med Chem, 2020)", "key": {"[1]": {"test": "Cmax in Swiss albino mouse at 50 mg/kg, ip measured after 8 hrs", "format": "ADME, organism-based", "design": "dose 50 mg/kg, route intraperitoneal", "conditions": "in vivo"}, "[2]": {"tested_on": "Protein cereblon/Epidermal growth factor receptor (Homo sapiens), P00533+Q96SW2 [UNDEFINED MUTATION]", "sequence (P00533 whole entry, looked up, stated change not applied)": "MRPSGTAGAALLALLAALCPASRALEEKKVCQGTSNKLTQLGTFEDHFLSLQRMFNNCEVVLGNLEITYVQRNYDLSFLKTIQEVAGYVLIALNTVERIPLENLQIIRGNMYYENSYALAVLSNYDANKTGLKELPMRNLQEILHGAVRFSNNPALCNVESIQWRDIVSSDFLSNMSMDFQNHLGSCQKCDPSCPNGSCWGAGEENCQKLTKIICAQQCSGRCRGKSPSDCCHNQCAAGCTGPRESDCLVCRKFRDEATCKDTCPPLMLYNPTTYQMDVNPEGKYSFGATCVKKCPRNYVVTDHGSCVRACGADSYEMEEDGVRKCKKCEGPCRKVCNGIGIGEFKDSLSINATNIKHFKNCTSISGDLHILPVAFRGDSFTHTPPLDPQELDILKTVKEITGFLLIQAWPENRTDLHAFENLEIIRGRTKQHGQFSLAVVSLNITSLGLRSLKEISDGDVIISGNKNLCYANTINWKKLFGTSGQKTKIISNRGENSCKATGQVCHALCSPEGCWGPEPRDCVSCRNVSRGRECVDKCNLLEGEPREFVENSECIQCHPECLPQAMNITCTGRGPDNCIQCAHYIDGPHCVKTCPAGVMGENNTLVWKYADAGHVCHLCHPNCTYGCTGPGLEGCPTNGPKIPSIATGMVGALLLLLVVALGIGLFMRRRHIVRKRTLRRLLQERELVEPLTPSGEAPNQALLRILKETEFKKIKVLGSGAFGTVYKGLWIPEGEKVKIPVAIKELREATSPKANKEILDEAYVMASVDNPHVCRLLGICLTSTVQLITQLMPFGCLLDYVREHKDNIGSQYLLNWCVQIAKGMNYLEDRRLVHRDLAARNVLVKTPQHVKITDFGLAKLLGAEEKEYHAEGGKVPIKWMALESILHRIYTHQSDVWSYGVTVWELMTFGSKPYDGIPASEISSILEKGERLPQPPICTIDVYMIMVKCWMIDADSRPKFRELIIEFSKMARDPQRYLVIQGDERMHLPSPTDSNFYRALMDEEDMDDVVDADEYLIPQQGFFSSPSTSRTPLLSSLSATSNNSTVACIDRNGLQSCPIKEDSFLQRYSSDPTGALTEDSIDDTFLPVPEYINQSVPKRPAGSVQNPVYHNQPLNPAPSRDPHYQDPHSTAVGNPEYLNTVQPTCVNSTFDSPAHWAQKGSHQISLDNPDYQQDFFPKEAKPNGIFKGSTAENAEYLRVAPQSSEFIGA", "sequence (Q96SW2 whole entry, looked up, stated change not applied)": "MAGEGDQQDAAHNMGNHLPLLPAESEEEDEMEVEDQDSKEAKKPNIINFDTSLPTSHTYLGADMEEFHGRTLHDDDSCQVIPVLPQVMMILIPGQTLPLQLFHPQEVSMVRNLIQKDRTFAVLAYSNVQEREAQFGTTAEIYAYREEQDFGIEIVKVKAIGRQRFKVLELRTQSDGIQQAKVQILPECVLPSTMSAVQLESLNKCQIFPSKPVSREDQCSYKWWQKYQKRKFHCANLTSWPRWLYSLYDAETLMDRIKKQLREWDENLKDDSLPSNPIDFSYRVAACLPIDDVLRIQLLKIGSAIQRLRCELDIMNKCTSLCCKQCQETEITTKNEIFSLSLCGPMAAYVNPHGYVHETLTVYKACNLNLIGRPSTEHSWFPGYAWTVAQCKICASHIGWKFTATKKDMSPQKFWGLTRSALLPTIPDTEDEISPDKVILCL", "test": "Protac activity at CRBN/EGFR exon 19 deletion mutant in human HCC827 cells assessed as time required to induce 50% EGFR degradation at 100 nM treated 8 hrs post serum starvation by Western blot analysis", "format": "cell-based", "outline": "(§1)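 After 8 h serum starvation, cells got 100 nM degrader and were collected at serial time points for Western blot of EGFR and downstream signaling.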"}, "[3]": {"target": "Epidermal growth factor receptor (Homo sapiens, UniProt P00533)", "sequence (P00533 whole entry)": "as the sequence (P00533 whole entry, looked up, stated change not applied) above", "test": "Induction of wild-type EGFR degradation in human OVCAR8 cells at up to 10 uM treated 8 hrs post serum starvation measured after 16 hrs by Western blot analysis", "format": "cell-based"}, "[4]": {"tested_on": "Protein cereblon/Epidermal growth factor receptor (Homo sapiens), P00533+Q96SW2 [UNDEFINED MUTATION]", "test": "Protac activity at CRBN/EGFR exon 19 deletion mutant in human HCC827 cells assessed as reduction in EGFR autophosphorylation up to 10 uM treated 8 hrs post serum starvation measured after 16 hrs by Western blot analysis", "format": "cell-based", "outline": "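Cultured to 80% confluence in RPMI/1640 with 20% FBS at 37 °C and 5% CO2, then switched to serum-free medium for 8 h. Degraders were added over a concentration range up to 10 μM for 16 h, with gefitinib at 1 μM as reference. Lysates in Laemmli buffer were immunoblotted for EGFR, p-EGFR and p-AKT. DC50 came from band quantification by nonlinear regression (variable slope).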"}, "[5]": {"tested_on": "Protein cereblon/Epidermal growth factor receptor (Homo sapiens), P00533+Q96SW2 [UNDEFINED MUTATION]", "test": "Reversible protac activity at CRBN/EGFR exon 19 deletion mutant in human HCC827 cells assessed as recovery of EGFR phosphorylation at 100 nM preincubated for 12 hrs followed by compound washout and measured after 24 hrs by Western blot analysis", "format": "cell-based", "outline": "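Cells were serum-starved 8 h, then given degrader for 12 h. They were washed three times with PBS and harvested at the indicated time points after washout. EGFR, p-EGFR and p-AKT were read by Western blot.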"}, "[6]": {"tested_on": "Protein cereblon/Epidermal growth factor receptor (Homo sapiens), P00533+Q96SW2 [UNDEFINED MUTATION]", "test": "Protac activity at CRBN/EGFR exon 19 deletion mutant in human HCC827 cells assessed as induction of EGFR degradation at up to 1 uM treated 8 hrs post serum starvation measured after 16 hrs by Western blot analysis", "format": "cell-based"}, "[7]": {"tested_on": "Protein cereblon/Epidermal growth factor receptor (Homo sapiens), P00533+Q96SW2 [L858R]", "test": "Protac activity at CRBN/EGFR L858R mutant in human H3255 cells assessed as induction of EGFR degradation at 100 nM measured after 8 hrs in presence of CRBN E3 ligase binder thalidomide by Western blot analysis", "format": "cell-based"}, "[8]": {"tested_on": "Protein cereblon/Epidermal growth factor receptor (Homo sapiens), P00533+Q96SW2 [L858R]", "test": "Protac activity at CRBN/EGFR L858R mutant in human H3255 cells assessed as induction of EGFR degradation at 100 nM treated 8 hrs post serum starvation by Western blot analysis", "format": "cell-based", "conditions": "TDE = time-dependent effect", "outline": "as §1"}, "[9]": {"tested_on": "Protein cereblon/Epidermal growth factor receptor (Homo sapiens), P00533+Q96SW2 [UNDEFINED MUTATION]", "test": "Reversible protac activity at CRBN/EGFR exon 19 deletion mutant in human HCC827 cells assessed as recovery of AKT phosphorylation at 100 nM preincubated for 12 hrs followed by compound washout and measured after 48 hrs by Western blot analysis"}, "HCC827": {"tested_on": "HCC827", "test": "Down regulation of SLC30A7 expression in human HCC827 cells at 100 nM measured after 16 hrs by LC-MS analysis", "format": "functional, cell-based", "outline": "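HCC-827 cells serum-starved 8 h, then treated at 100 nM for 16 h. Collected for label-free quantitative LC–MS proteomics; LFQ intensity compared between treated and control groups; three independent experiments.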"}}, "note": "The source made the active and inactive calls. No cut-off for these calls is given here."}
{"smiles": "COc1cc2ncnc(Nc3ccc(F)c(Cl)c3)c2cc1OCCCN1CCN(CCC(=O)NCCCCCCCCOc2cccc3c2C(=O)N(C2CCC(=O)NC2=O)C3=O)CC1", "note": "(stereo not given)", "values": [{"measurement": "Cmax", "setting": "[1]", "result": 500, "unit": "nM"}, {"measurement": "T1/2", "setting": "[2]", "result": 3.5, "unit": "h"}, {"measurement": "Activity", "setting": "[3]", "result": "Not Active"}, {"measurement": "Activity", "setting": "[4]", "result": "Active"}, {"measurement": "Activity", "setting": "[5]", "result": "Active"}, {"measurement": "Activity", "setting": "[6]", "result": "Active"}, {"measurement": "Activity", "setting": "[7]", "result": "inactive"}, {"measurement": "Activity", "setting": "[8]", "result": "Tde"}, {"measurement": "Activity", "setting": "[9]", "result": "Active"}, {"measurement": "Activity", "setting": "HCC827", "result": "Active"}]}
